Source: ChEMBL document CHEMBL4038284, “Synthesis of novel quinoline-based 4,5-dihydro-1H-pyrazoles as potential anticancer, antifungal, antibacterial and antiprotozoal agents” (Eur J Med Chem, 2017)
In brackets after ≈: the same amount, converted by molar mass.

Experiments:
Staphylococcus aureus [1] = assay: Antibacterial activity against vancomycin-intermediate Staphylococcus aureus after 24 hrs by resazurin dye based microdilution assay; assay type: functional
Procedure, shortened: (§1)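 MIC taken as the lowest concentration giving visible inhibition and/or by resazurin (1 mg/mL). Gentamicin was the control. Run in duplicate, repeated at least three times.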

Trypanosoma cruzi = assay: Antitrypanosomal activity against Trypanosoma cruzi Tulahuen intracellular amastigote harboring LacZ infected in human U937 cells after 72 hrs by CPRG/Nonidet reagent based spectrophotometric method; assay type: functional, cell-based; conditions: U-937, 72 h
Procedure, shortened: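 U-937 cells at 2.5 × 10^5 cells/mL in RPMI-1640 with 10% serum and 0.1 µg/mL PMA were infected with β-galactosidase-transfected Tulahuen epimastigotes at 5 parasites per cell. Infected cells were exposed to 50, 12.5, 3.125 and 0.78 µg/mL for 72 h. CPRG (100 uM) and 0.1% Nonidet P-40 were added for 3 h, read at 570 nm. EC50 by Probit. Triplicate, at least two experiments; benznidazole as reference.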

Staphylococcus aureus [2] = assay: Antibacterial activity against methicillin-resistant Staphylococcus aureus ATCC 43300 after 24 hrs by resazurin dye based microdilution assay; assay type: functional; conditions: ATCC 43300, 24 h
Procedure, shortened: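 Broth microdilution in Mueller Hinton broth, inoculum 5 × 10^5 – 8 × 10^5. Compound stocks diluted in MHB with 5% DMSO and 0.1% Tween 80. Incubation 24 h at 35-37 °C. MIC is the lowest concentration with visible growth inhibition and/or by resazurin (1 mg/mL) read-out. Gentamicin as control. Run in duplicate, replicated at least three times.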

Cryptococcus neoformans [3] = assay: Growth inhibition of Cryptococcus neoformans ATCC 32264 at 31.25 ug/ml incubated for 48 hrs under dark condition by broth microdilution method relative to control; assay type: functional; conditions: ATCC 32264, 48 h, read-out: GI
Procedure, shortened: (§2)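 CLSI M27-A3 broth microdilution in RPMI-1640, DMSO ≤1%. Inoculum 1-5 × 10^3 CFU/mL. Incubated 48 h at 30 °C, dark. % inhibition = 100 − (OD405 test − sterility control)/(OD405 growth control − sterility control), with growth and sterility control wells. Triplicate.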

Candida albicans [4] = assay: Growth inhibition of Candida albicans ATCC 10231 at 3.4 ug/ml incubated for 48 hrs under dark condition by broth microdilution method relative to control; assay type: functional; conditions: ATCC 10231, 48 h, read-out: GI
Cryptococcus neoformans [5] = assay: Growth inhibition of Cryptococcus neoformans ATCC 32264 at 15.62 ug/ml incubated for 48 hrs under dark condition by broth microdilution method relative to control; assay type: functional; conditions: ATCC 32264, 48 h, read-out: GI; procedure, shortened: as §2
Cryptococcus neoformans [6] = assay: Growth inhibition of Cryptococcus neoformans ATCC 32264 at 7.8 ug/ml incubated for 48 hrs under dark condition by broth microdilution method relative to control; assay type: functional; conditions: ATCC 32264, 48 h, read-out: GI; procedure, shortened: as §2
Cryptococcus neoformans [7] = assay: Growth inhibition of Cryptococcus neoformans ATCC 32264 at 250 ug/ml incubated for 48 hrs under dark condition by broth microdilution method relative to control; assay type: functional; conditions: ATCC 32264, 48 h, read-out: GI; procedure, shortened: as §2
Candida albicans [8] = assay: Growth inhibition of Candida albicans ATCC 10231 at 250 ug/ml incubated for 48 hrs under dark condition by broth microdilution method relative to control; assay type: functional; conditions: ATCC 10231, 48 h, read-out: GI; procedure, shortened: as §2
Leishmania panamensis = assay: Antileshmanial activity against EpiR/GFP fused Leishmania panamensis MHOM/CO/87/UA140 intracellular amastigotes infected in human […] cells after 72 hrs by flow cytometric method; assay type: functional, cell-based; conditions: MHOM/CO/87/UA140, 72 h
Procedure, shortened: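 PMA-treated U-937 cells (3 × 10^5 cells/mL) infected with stationary-phase GFP L. panamensis promastigotes (15:1), 3 h at 34 °C, then washed. After 24 h, compounds added at 50, 12.5, 3.125 and 0.78 µg/mL for 72 h at 37 °C. EC50 by Probit; triplicate, two experiments.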

Candida albicans [9] = assay: Growth inhibition of Candida albicans ATCC 10231 at 62.5 ug/ml incubated for 48 hrs under dark condition by broth microdilution method relative to control; assay type: functional; conditions: ATCC 10231, 48 h, read-out: GI; procedure, shortened: as §2
Staphylococcus aureus [10] = assay: Antibacterial activity against methicillin-sensitive Staphylococcus aureus ATCC 25923 after 24 hrs by resazurin dye based microdilution assay; assay type: functional; conditions: ATCC 25923, 24 h; procedure, shortened: as §1
Pseudomonas aeruginosa = assay: Antibacterial activity against Pseudomonas aeruginosa ATCC 27853 after 24 hrs by resazurin dye based microdilution assay; assay type: functional; conditions: ATCC 27853, 24 h; procedure, shortened: as §1
Candida albicans [11] = assay: Growth inhibition of Candida albicans ATCC 10231 at 125 ug/ml incubated for 48 hrs under dark condition by broth microdilution method relative to control; assay type: functional; conditions: ATCC 10231, 48 h, read-out: GI; procedure, shortened: as §2
Candida albicans [12] = assay: Antifungal activity against Candida albicans ATCC 10231 incubated for 48 hrs under dark condition by broth microdilution method; assay type: functional; conditions: ATCC 10231, 48 h
Procedure, shortened: (§3)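 CLSI M27-A3 broth microdilution in RPMI-1640, DMSO ≤1%, compounds at 250-0.98 µg/mL final. Inoculum 1-5 × 10^3 CFU/mL. Incubated 48 h at 30 °C in a moist dark chamber, read at OD405. MIC80 and MIC50 taken from % inhibition dose-response curves (mean ± SEM, triplicate). Amphotericin B was the positive control.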

Candida albicans [13] = assay: Growth inhibition of Candida albicans ATCC 10231 at 15.62 ug/ml incubated for 48 hrs under dark condition by broth microdilution method relative to control; assay type: functional; conditions: ATCC 10231, 48 h, read-out: GI; procedure, shortened: as §2
Neisseria gonorrhoeae = assay: Antibacterial activity against beta lactamase positive Neisseria gonorrhoeae ATCC 31426 by oxidase test; assay type: functional
Procedure, shortened: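 Agar dilution MIC on GC agar with 1% isovitalex containing increasing compound concentrations. Plates inoculated with about 1×10^4 CFU (5 µL). MIC is the lowest concentration that inhibited growth, with growth confirmed by oxidase test. Run in duplicate, repeated at least three times.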

Klebsiella pneumoniae [14] = assay: Antibacterial activity against carbapenemase positive Klebsiella pneumoniae BAA 1705 after 24 hrs by resazurin dye based microdilution assay; assay type: functional; conditions: BAA 1705, 24 h; procedure, shortened: as §1
Escherichia coli = assay: Antibacterial activity against Escherichia coli ATCC 25922 after 24 hrs by resazurin dye based microdilution assay; assay type: functional; conditions: ATCC 25922, 24 h; procedure, shortened: as §1
Klebsiella pneumoniae [15] = assay: Antibacterial activity against ESBL positive Klebsiella pneumoniae ATCC 700603 after 24 hrs by resazurin dye based microdilution assay; assay type: functional; conditions: Klebsiella pneumoniae, 700603, 24 h; procedure, shortened: as §1
Cryptococcus neoformans [16] = assay: Antifungal activity against Cryptococcus neoformans ATCC 32264 incubated for 48 hrs under dark condition by broth microdilution method; assay type: functional; conditions: ATCC 32264, 48 h; procedure, shortened: as §3
Candida albicans [17] = assay: Growth inhibition of Candida albicans ATCC 10231 at 7.8 ug/ml incubated for 48 hrs under dark condition by broth microdilution method relative to control; assay type: functional; conditions: ATCC 10231, 48 h, read-out: GI; procedure, shortened: as §2
Cryptococcus neoformans [18] = assay: Growth inhibition of Cryptococcus neoformans ATCC 32264 at 3.4 ug/ml incubated for 48 hrs under dark condition by broth microdilution method relative to control; assay type: functional; conditions: ATCC 32264, 48 h, read-out: GI
Plasmodium falciparum = assay: Antiplasmodial activity against chloroquine-sensitive Plasmodium falciparum 3D7 assessed as reduction in parasitic LDH activity after 48 hrs by Malstat reagent based […] method; assay type: functional; conditions: 3D7, 48 h
Procedure, shortened: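 Unsynchronized P. falciparum 3D7 at 0.5% parasitemia and 1% hematocrit in RPMI with 3% Albumax II. Exposed to 100, 25, 6.25 and 1.56 µg/mL for 48 h at 37 °C under 90% N2/5% CO2/5% O2. After three freeze-thaw cycles, LDH measured with Malstat and NBT/PES, 1 h in the dark, read at 650 nm. IC50 by Probit; triplicate, ≥2 experiments.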

Cryptococcus neoformans [19] = assay: Growth inhibition of Cryptococcus neoformans ATCC 32264 at 125 ug/ml incubated for 48 hrs under dark condition by broth microdilution method relative to control; assay type: functional; conditions: ATCC 32264, 48 h, read-out: GI; procedure, shortened: as §2
U-937 = assay: Cytotoxicity against human U937 cells after 72 hrs by MTT assay; assay type: cell-based; conditions: u-937, 72 h
Procedure, shortened: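 Exponentially growing U-937 at 1 × 10^5 cells/mL in RPMI-1640 with 10% FBS were exposed to 200, 50, 12.5 and 3.125 µg/mL for 72 h at 37 °C, 5% CO2. MTT for 3 h, stopped with isopropanol/SDS, formazan read at 570 nm, blank-corrected. LC50 by Probit from % viability against untreated cells. Triplicate, at least two independent experiments.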

Cryptococcus neoformans [20] = assay: Growth inhibition of Cryptococcus neoformans ATCC 32264 at 62.5 ug/ml incubated for 48 hrs under dark condition by broth microdilution method relative to control; assay type: functional; conditions: ATCC 32264, 48 h, read-out: GI; procedure, shortened: as §2
Candida albicans [21] = assay: Growth inhibition of Candida albicans ATCC 10231 at 31.25 ug/ml incubated for 48 hrs under dark condition by broth microdilution method relative to control; assay type: functional; conditions: ATCC 10231, 48 h, read-out: GI; procedure, shortened: as §2

Row | Structure (SMILES) | MIC (Staphylococcus aureus [1]) | EC50 (Trypanosoma cruzi) | MIC (Staphylococcus aureus [2]) | inhibition of growth at 31.25 µg/mL (Cryptococcus neoformans [3]) | inhibition of growth at 3.4 µg/mL (Candida albicans [4]) | inhibition of growth at 15.62 µg/mL (Cryptococcus neoformans [5]) | inhibition of growth at 7.8 µg/mL (Cryptococcus neoformans [6]) | inhibition of growth at 250 µg/mL (Cryptococcus neoformans [7]) | inhibition of growth at 250 µg/mL (Candida albicans [8]) | EC50 (Leishmania panamensis) | inhibition of growth at 62.5 µg/mL (Candida albicans [9]) | MIC (Staphylococcus aureus [10]) | MIC (Pseudomonas aeruginosa) | inhibition of growth at 125 µg/mL (Candida albicans [11]) | MIC50 (Candida albicans [12]) | MIC80 (Candida albicans [12]) | inhibition of growth at 15.62 µg/mL (Candida albicans [13]) | MIC (Neisseria gonorrhoeae) | MIC (Klebsiella pneumoniae [14]) | MIC (Escherichia coli) | other results
1 | Clc1ccc(N2N=C(c3ccccc3)CC2c2cccc(Nc3ccnc4cc(Cl)ccc34)c2)cc1 (stereo not given) | > 1000 µg/mL | 15.1 µg/mL (≈ 29.7 µM) | > 1000 µg/mL | 5.92% | 2.71% | 0% | 0% | 61% | 26.9% | 15.7 µg/mL (≈ 30.8 µM) | 10.9% | > 1000 µg/mL | > 1000 µg/mL | 18.9% | ≥ 250 µg/mL | ≥ 250 µg/mL | 8.78% | > 1000 µg/mL | > 1000 µg/mL | > 1000 µg/mL | MIC (Klebsiella pneumoniae [15]): > 1000 µg/mL; MIC50 (Cryptococcus neoformans [16]): 250 µg/mL (≈ 491 µM); MIC80 (Cryptococcus neoformans [16]): ≥ 250 µg/mL; inhibition of growth at 7.8 µg/mL (Candida albicans [17]): 4.82%; inhibition of growth at 3.4 µg/mL (Cryptococcus neoformans [18]): 0%; EC50 (Plasmodium falciparum): 10.3 µg/mL (≈ 20.1 µM); inhibition of growth at 125 µg/mL (Cryptococcus neoformans [19]): 46%; LC50 (U-937): > 200 µg/mL; inhibition of growth at 62.5 µg/mL (Cryptococcus neoformans [20]): 13.8%; inhibition of growth at 31.25 µg/mL (Candida albicans [21]): 10.5%
2 | Clc1ccc2c(Nc3cccc(C4CC(c5ccc(Br)cc5)=NN4c4ccccc4)c3)ccnc2c1 (stereo not given) | > 1000 µg/mL | 6.67 µg/mL (≈ 12 µM) | > 1000 µg/mL | 11.8% | 3.09% | 7.94% | 7.67% | 45.1% | 44.9% | 3.59 µg/mL (≈ 6.48 µM) | 12.6% | > 1000 µg/mL | > 1000 µg/mL | 26.3% | ≥ 250 µg/mL | ≥ 250 µg/mL | 8.46% | > 1000 µg/mL | > 1000 µg/mL | > 1000 µg/mL | MIC (Klebsiella pneumoniae [15]): > 1000 µg/mL; MIC50 (Cryptococcus neoformans [16]): ≥ 250 µg/mL; MIC80 (Cryptococcus neoformans [16]): ≥ 250 µg/mL; inhibition of growth at 7.8 µg/mL (Candida albicans [17]): 4.31%; inhibition of growth at 3.4 µg/mL (Cryptococcus neoformans [18]): 3.29%; EC50 (Plasmodium falciparum): 5.54 µg/mL (≈ 10 µM); inhibition of growth at 125 µg/mL (Cryptococcus neoformans [19]): 20.1%; LC50 (U-937): 9.2 µg/mL (≈ 16.6 µM); inhibition of growth at 62.5 µg/mL (Cryptococcus neoformans [20]): 20%; inhibition of growth at 31.25 µg/mL (Candida albicans [21]): 9.65%
